# High-throughput results (PubChem)
# ARNT-TACC3 inh: disruptors of ARNT/TACC3 protein interaction, primary screen, biochemical, AlphaScreen, single concentration; 390,000 tested, 0.66% active; AlphaScreen His-ARNT PAS-B/GST-TACC3 binding, luminescence; TACC3 fragment carries E629A point mutation; inhibition, % at 9.99 µM;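 active = mean inhibition of replicates at least 50% and at least half of replicates each reaching 50%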;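 note: 0% = complete ARNT plus TACC3 wells and 100% = ARNT alone without TACC3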
# SIRT5 block: SIRT5 desuccinylase inhibitors, primary screen, biochemical, fluorescence imaging, single point, set 5; NAD-dependent protein deacylase sirtuin-5, mitochondrial (Homo sapiens), Q9NXA8; inhibition, % at 15 µM; AID 652115, 2013; 330,000 tested, 1.1% active; Purified SirT5, succinyl-peptide AMC, trypsin-coupled fluorescence; in the data active = inhibition above about 15%
# Target sequence (Q9NXA8 whole entry, looked up): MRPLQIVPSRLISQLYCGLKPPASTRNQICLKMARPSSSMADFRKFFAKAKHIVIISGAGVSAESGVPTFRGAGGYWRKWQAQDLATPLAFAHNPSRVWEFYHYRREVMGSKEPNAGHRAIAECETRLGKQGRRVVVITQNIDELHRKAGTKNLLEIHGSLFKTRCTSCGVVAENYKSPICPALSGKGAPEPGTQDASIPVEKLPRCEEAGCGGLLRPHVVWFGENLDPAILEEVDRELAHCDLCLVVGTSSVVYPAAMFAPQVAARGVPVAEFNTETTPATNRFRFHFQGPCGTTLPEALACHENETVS
# DENV2 CPE: inhibitors of DENV2 cytopathic effect, primary screen, cell-based, plate reader, single concentration | DENV2-infected cells, cytopathic effect rescue | CPE inhibition, % at 9.99 µM | 350,000 tested, 1.7% active | AID 651640, 2012; in the data active = CPE inhibition above about 20%, passing the limit was not always enough; tested in BHK-21 cells;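 note: 0% = median of neutral control wells and 100% = median of positive control wells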
# FGF22 binding: binders of human FGF22 protein, primary screen, FGF22 synaptogenesis inhibitor project, biophysical, thermal shift, single point | Fibroblast growth factor 22 (Homo sapiens), Q9HCT0 | recombinant FGF22 thermal shift, SYPRO orange fluorescence; percent of sucrose octasulfate shift, DMSO zero | activity (Tm shift, normalised), % at 9.99 µM | 340,000 tested, 1.5% active | AID 651658, 2012;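 active = mean Tm shift, scaled 0 neutral to 100 positive control, at about 1.3% or above, every replicate too, limit read from the data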
# Target sequence (Q9HCT0 whole entry, looked up): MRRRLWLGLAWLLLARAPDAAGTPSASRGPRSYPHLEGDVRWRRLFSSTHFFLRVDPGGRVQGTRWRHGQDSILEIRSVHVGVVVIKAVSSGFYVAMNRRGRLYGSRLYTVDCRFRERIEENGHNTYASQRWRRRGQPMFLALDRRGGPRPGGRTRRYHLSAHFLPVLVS
# FN deposition inh: inhibitors of fibronectin matrix deposition, primary screen, AH1F cells, Alexa488-fibronectin fluorescence, plate reader; AH1F fibroblasts, overnight; inhibition, % at 12.6 µM; 350,000 tested, 0.086% active; AID 743247, 2014;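 active = mean inhibition across replicates of 30% or more, regardless of how many single replicates reach that level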;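 note: positive control wells lacked labelled fibronectin entirely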
#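 Test system: AH1F fibroblast monolayer depositing Alexa488-labelled fibronectin into matrix. Input: 10000 cells per well. Technique: fluorescence, ex 485 nm, em 525 nm. Buffer or medium: DMEM plus 2% serum, read in PBS. Timing: 1 h cell adhesion before compound, then overnight fibronectin incubation. Compound: single dose, pinned. Read-out basis: inhibition from reduced deposited-fibronectin fluorescence.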
# Xi reactivation: activators of inactive X chromosome reactivation, primary screen, imaging, XiGFP fibroblasts, GFP high-content imaging, set 2. AID 743238, 2013. 360,000 tested, 0.055% active. XiGFP mouse fibroblasts, % GFP-positive cells imaging, 3 d; cells co-treated with 5-aza-dC sensitizer; scaled so ellipticine positive control = 100%. activation, % at 7.58 µM;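 active = mean normalized replicate activation at least 10% and every replicate at or above 10%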;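 note: 0% = median of on-plate neutral control wells and 100% = ellipticine 6 µM median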
#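 Material: XiGFP fibroblasts, SV40-immortalized. Buffer or medium: DMEM plus 5-aza-dC sensitizer. Compound: single concentration per compound, delivered by pin transfer. Times: 3 days compound exposure. Controls: ellipticine 6 µM.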
# * = called active by the depositor; u = inconclusive; x = no result given. Most compounds without a hit are left out; they make up all but 3.8% or so of the library.
SMILES,ARNT-TACC3 inh,SIRT5 block,DENV2 CPE,FGF22 binding,FN deposition inh,Xi reactivation
CN(Cc1ccccc1F)C(=O)c1ccc(NS(=O)(=O)c2ccc3[nH]c(=O)[nH]c3c2)cc1,-17,31*,6,0,15,0
O=C(Cc1ccccc1)Nc1ccc(C(=O)NCc2ccccc2)cc1,-2,-1,-2,-1,-1,0
CN(C)CC(=O)N1[C@H](CO)[C@@H](c2ccccc2)C12CN(CCC(F)(F)F)C2,x,-3,0,x,4,0
CN1CCC(=NNC(=O)C(=O)NC(C)(C)C)CC1,2,-4,-3,0,x,x
O=C1N[C@H](c2ccccc2)COCc2cn(nn2)CC[C@@H](Cc2ccc(C(F)(F)F)cc2)C(=O)N[C@H](c2ccccc2)COCc2cn(nn2)CC[C@H]1Cc1ccc(C(F)(F)F)cc1,x,x,x,x,-2,0
C[C@@H]1CCCCO[C@@H](CN(C)C)[C@H](C)CN([C@@H](C)CO)C(=O)c2cc(NC(=O)CCC(F)(F)F)ccc2O1,6,17*,u,0,x,0
CCOC(=O)CC1(C)Sc2ccccc2N1S(=O)(=O)c1ccc(C)cc1 (configuration not stated),x,x,63*,43*,6,0
C[C@H]1CN([C@@H](C)CO)C(=O)c2cccc(N(C)C)c2O[C@@H]1CN(C)C(=O)NC1CCCCC1,x,-6,-1,0,-1,-1
CO[C@H]1CN(C)C(=O)c2cc(NC(=O)NC3CCCCC3)ccc2OC[C@H](C)NC[C@@H]1C,-15,-2,-7,0,1,0
COC(=O)[C@@]12C[C@@H](CC(=O)NCCCN3CCCC3=O)C(=O)N(Cc3ccccc3)C1=CCC(C)(C)C2,x,-1,8,0,9,0
O=C(NCC[C@@H]1CC[C@H](NC(=O)C2CC2)[C@H](CO)O1)Nc1ccc(C(F)(F)F)cc1,3,-5,4,0,5,0
C[C@@H]1CN([C@@H](C)CO)C(=O)c2cc(NS(=O)(=O)c3ccccc3)ccc2O[C@H]1CN(C)C(=O)Nc1cccc2ccccc12,-3,-3,27*,0,x,0
Cc1noc(C)c1S(=O)(=O)Nc1ccc2c(c1)C(=O)N([C@@H](C)CO)C[C@@H](C)[C@@H](CN(C)C(=O)NC(C)C)OCCCC[C@H](C)O2,0,-2,7,0,5,0
CN(C)C(=O)C[C@@H]1CC[C@H]2[C@H](COc3ccc(NC(=O)NCc4ccccc4)cc3C(=O)N2C)O1,7,1,u,0,2,0
CN(C)CC(=O)N1[C@H](CO)[C@H](c2ccccc2)C12CN(CCC(F)(F)F)C2,x,13,21*,0,-24,0
CC(=O)N1CCN(CC(=O)Nc2ccc3c(c2)CCC3)CC1,-7,-1,5,44*,-4,0
CC(C)NC(=O)N(C)C[C@@H]1Oc2ccc(NS(=O)(=O)c3cccs3)cc2CC(=O)N([C@@H](C)CO)C[C@@H]1C,-2,-1,22*,0,x,0
C[C@H](CO)N1C[C@H](C)[C@@H](CN(C)C(=O)Nc2ccc(F)cc2)Oc2c(NC(=O)c3ccc(-c4nccs4)cc3)cccc2C1=O,4,5,-13,0,4,0
COc1ccc(NC(=O)CN2CCCC2)cc1,0,-2,-3,0,0,0
COc1cc(/C=C(\CC(=O)O)c2nc3ccccc3s2)cc(OC)c1O,-6,3,-1,43*,-9,0
COc1ccc(/C=N/NC(=O)CN(c2ccc(OC)cc2)S(=O)(=O)c2ccccc2)cc1,x,-6,-1,0,-4,0
CCc1c(-c2ccc(Cl)cc2)ncn1Cc1cccc(-c2ccccc2)c1,x,1,-6,0,-1,0
CCOC(=O)c1ccc(NC(=O)c2nc[nH]c2C(=O)NC2CCN(C(=O)OC(C)(C)C)CC2)cc1,-3,x,68*,0,-5,0
O=C(O)C[C@@H]1C[C@@H]2c3cc(NC(=O)C4CCOCC4)ccc3O[C@@H]2[C@@H](CO)O1,x,x,x,x,3,0
CCC(=O)Nc1ccc2c(c1)OC[C@@H](C)N(Cc1ccccn1)C[C@@H](C)[C@@H](OC)CN(C)C2=O,-2,15*,12,0,-1,0
SMILES,ARNT-TACC3 inh,SIRT5 block,DENV2 CPE,FGF22 binding,FN deposition inh,Xi reactivation
CN1OC[C@@H]2CN(C(=O)NC3CCCCC3)[C@H](c3ccc(N4CCCCC4)cc3)C[C@@H]21,x,-3,22*,0,5,0
CCOC(=O)C(=O)Cc1nc(OCc2ccccc2)cc(OCc2ccccc2)n1,-5,x,4,43*,2,0
COCC(=O)Nc1ccc2c(c1)C(=O)N(C)[C@@H]1CC[C@@H](CC(=O)NCC3CC3)O[C@H]1CO2,-14,0,12,0,-2,0
C[C@]12C(=O)N(c3ccccc3)C(=O)N1[C@@H]1c3ccccc3OC[C@@H]1[C@H]2c1ccccc1,3,x,97*,0,7,0
CCCNC(=O)C[C@H]1C[C@@H]2c3cc(N(C)C)ccc3O[C@@H]2[C@H](CO)O1,8,-3,-2,-1,7,0
C[C@H]1CN(C)C(=O)c2ccccc2O[C@@H]1CN(C)S(C)(=O)=O,x,x,x,x,-1,0
CCn1nc(C(=O)OCC(=O)N(CCC#N)c2ccccc2)c2ccccc2c1=O,2,1,75*,0,-1,0
COc1ccc(NC(=O)N2CC(=O)N3[C@H](C2)[C@@H](c2ccc(C#CCC4CCCC4)cc2)[C@@H]3CO)cc1,x,14,2,x,x,0
COc1ccc(C2N(c3ccc(Cl)cc3)C(=O)C3CCCN32)cc1 (configuration not stated),30*,x,6,0,-2,0
Brc1ccc(-c2cn3c(n2)CCc2ccc4cccnc4c2-3)cc1,47*,x,x,x,x,x
CN(C)CC(=O)N[C@@H]1CC[C@H](CCn2cc(C3CCCCC3)nn2)O[C@H]1CO,-2,-1,9,0,12,0
C=CCN1C(=O)[C@]2(O[C@H](CCO)[C@@H]([Si](C)(C)c3ccc(OC)cc3)[C@@H]2C)c2cc(NC(=O)[C@H](C)O)ccc21,6,2,42*,1,x,x
